Bioassay records deposited in PubChem by Sanford-Burnham Center for Chemical Genomics.
DNMT1 inh: human DNMT1 methyltransferase inhibitors, primary screen, biochemical, molecular beacon, fluorescence, HinP1I cleavage, uHTS. actives 0.83% (n = 360,000). DNA (cytosine-5)-methyltransferase 1 (Homo sapiens), P26358. AID 588458, 2011. inhibition (reported as % activation of signal), % at 10 µM; in the data active = inhibition above about 50%
STEP block: STEP phosphatase inhibitors, primary screen, biochemical, fluorescence intensity, uHTS | Tyrosine-protein phosphatase non-receptor type 5 (Homo sapiens), P54829 | recombinant STEP, OMFP fluorogenic substrate | inhibition, % at 20 µM | actives 0.25% (n = 360,000) | AID 588621, 2011;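 active = inhibition at 20 µM, scaled per plate between control wells, above about 37%, limit read from the data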;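 also: 0% = DMSO with enzyme and substrate and 100% = substrate only without enzyme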
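material = STEP tyrosine phosphatase | reagent = fluorogenic phosphatase substrate OMFP at 25 µM final | doses = single compound dose of 20 µM, 1% DMSO final | schedule = 20 min reaction, room temperature, in the dark | measured by = fluorescence, 480/540 nm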
SUMO1-SIM PPI: modulators of SUMO1 protein-protein interactions, primary screen, biochemical, uHTS; actives 0.33% (n = 360,000); inhibition, % at 20 µM; SUMO1 binding to a labelled peptide, TR-FRET, 1 h; in the data active = inhibition above about 37%
Target sequence (P63165 whole entry, looked up): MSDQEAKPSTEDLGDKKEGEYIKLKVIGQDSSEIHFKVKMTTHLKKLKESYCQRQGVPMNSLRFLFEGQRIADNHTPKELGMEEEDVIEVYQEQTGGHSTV
LMPTP inh: LMPTP phosphatase inhibitors, primary screen, biochemical, fluorescence intensity, uHTS. actives 0.22% (n = 360,000). recombinant LMPTP-A, OMFP fluorogenic substrate. inhibition, % at 20 µM;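 active = compounds that cut the enzyme signal by at least half of the control window in the single-dose screen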;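 also: plate controls were DMSO wells with enzyme plus substrate for no effect and substrate without enzyme for full effect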
Target sequence (P24666 whole entry, looked up): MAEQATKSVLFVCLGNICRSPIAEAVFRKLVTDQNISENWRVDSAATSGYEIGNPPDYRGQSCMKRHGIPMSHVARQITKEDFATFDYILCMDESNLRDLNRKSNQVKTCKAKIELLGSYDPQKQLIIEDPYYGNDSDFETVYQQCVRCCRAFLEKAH
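Test system – LMPTP-A phosphatase enzyme · Quantity – 0.625 nM LMPTP-A final · Reagent – OMFP substrate, 400 µM final · Dosing – one test concentration per compound, 20 µM, with 3% DMSO overall · Timing – 50 min enzyme reaction at room temperature, protected from light · Detection – fluorescence intensity · Controls – substrate-only low control, DMSO enzyme-plus-substrate high control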
Scp-1 inhibitor: Scp-1 phosphatase inhibitors, primary screen, biochemical, colorimetric, uHTS; actives 0.88% (n = 340,000); Carboxy-terminal domain RNA polymerase II polypeptide A small phosphatase 1 (Homo …; inhibition, % at 20 µM; Recombinant Scp1, phosphopeptide, malachite green phosphate absorbance;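 active = inhibition above about 50% at 20 µM, limit read from the data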;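 also: plate controls were DMSO wells with enzyme for no effect and wells lacking enzyme for full effect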
Target sequence (Q9GZU7 76-261 limits assumed): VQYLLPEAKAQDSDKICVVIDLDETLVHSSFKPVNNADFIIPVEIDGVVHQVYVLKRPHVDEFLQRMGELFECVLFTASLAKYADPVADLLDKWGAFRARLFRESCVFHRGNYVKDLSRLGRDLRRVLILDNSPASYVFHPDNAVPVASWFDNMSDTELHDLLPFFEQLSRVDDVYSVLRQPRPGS
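System: truncated SCP-1 phosphatase (76-261aa); medium: Tris acetate buffer pH 5.5 with MgCl2 and Tween-20; incubation: 45 min room-temperature reaction, 5 min colour, 30 min stabiliser; compound: single 20 µM dose, 1% DMSO; reagent: Phosphorylated 17-residue peptide substrate; read-out: % inhibition at 20 µM; technique: colorimetric free-phosphate detection, absorbance 630 nm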
Scp-1 conf: Scp-1 phosphatase inhibitors, retest, confirmation, biochemical, colorimetric, single concentration; shares compounds with Scp-1 inhibitor; recombinant SCP-1 catalytic domain, phosphate release, malachite green absorbance; inhibition, % at 20 µM; actives 61% (n = 2,500); AID 540281, 2011;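 also: plate controls were DMSO with enzyme for no effect and buffer wells lacking enzyme for full effect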
MG interference: colorimetric readout interference by compounds, confirmation, artefact control for Scp-1 inhibitor project, biochemical, single concentration. shares compounds with Scp-1 inhibitor. Colorimetric interference counterscreen, malachite green absorbance 630 nm. apparent inhibition (interference), % at 20 µM. 2,500 tested, under 10 active. AID 540313, 2011;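 also: compounds added after enzyme reaction finished so only phosphate colour detection is probed; plate controls were DMSO wells with completed Scp-1 reaction for no effect and substrate wells lacking enzyme for full effect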
Scp1 DSF: Scp-1 binding by thermal shift, confirmation, orthogonal assay for Scp-1 inhibitor project, biophysical, differential scanning fluorimetry; shares compounds with Scp-1 inhibitor; Recombinant SCP1, Sypro Orange thermal shift Tm; thermal shift relative to vanadate control, % at 40 µM; actives 25% (n = 1,500); AID 540329, 2011;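 active = substances whose mean melting-temperature shift, as a percentage of the reference inhibitor's shift, reaches about 5.3%, limit read from the data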;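 also: 0% = Tm of DMSO wells and 100% = Tm with sodium orthovanadate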
An asterisk follows results filed as active; / = no result given. This is a sample that favours compounds with a hit; in the whole collection about 1.7% have one here.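 The calls were made as follows, unless noted: active = inhibition of at least 30% at 20 µM; inactive = the rest.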

SMILES	DNMT1 inh	STEP block	SUMO1-SIM PPI	LMPTP inh	Scp-1 inhibitor	Scp-1 conf	MG interference	Scp1 DSF
CC(C)CN(CC(C)C)S(=O)(=O)c1cc([N+](=O)[O-])ccc1N1CCCCCC1	3	5	-2	5	52*	-9	-12	/
Cc1ccc(NC(=S)NC(=O)CC2CC(C)(C)OC2=O)cc1 (stereo not drawn)	2	-3	0	0	-9	/	/	/
O=C(N/N=C/c1cccnc1)c1cccc(NC(=O)c2ccc(Cl)cc2)c1	-8	97*	66*	20	82*	65*	-12	2
CC1=CCC(C(=O)O)C(C(=O)Nc2ccc(-c3nc4ccc(C)cc4s3)cc2)C1 (stereo not drawn)	25	2	9	1	50*	65*	-5	4
O=C(NC1CCSc2ccccc21)c1cccc(S(=O)(=O)N2CCOCC2)c1 (stereo not drawn)	-1	0	-3	-1	4	/	/	/
O=C(Nc1cccnc1Cl)c1ccc(=O)oc1	35	1	-4	0	53*	43*	-4	6.5*
COC(=O)c1sc(NC(=O)c2ccncc2)nc1C	2	-2	-1	-3	-10	/	/	/
COc1ccc(Br)cc1/C=C(\C(=O)O)c1ccc(S(=O)(=O)N2CCCC2)s1	42	3	-2	5	67*	60*	-24	6.3*
Cc1ccc(F)cc1NC(=O)CSc1n[nH]c(N)n1	2	2	7	0	-10	/	/	/
COc1nc(-c2ccccc2)ccc1-c1noc(-c2ccco2)n1	-9	2	5	2	99*	-6	-17	/
CCCCN(C(=O)c1cccc(-n2cccc2)c1)c1c(N)n(CCCC)c(=O)[nH]c1=O	46	3	16	3	70*	12	-22	/
CCC(=O)C1CCCN(C(=O)c2ccc(OC3CCN(C(=O)c4cccnc4)CC3)cc2)C1 (stereo not drawn)	1	0	3	-1	-5	/	/	/
O=C(/C=C/c1ccc(Cl)cc1)NC(=S)Nc1ccccc1C(=O)O	5	6	-2	3	58*	67*	-13	7.8*
CCC1(c2ccccc2)NC(=O)N(CC(=O)N(C)CC(=O)Nc2c(C)cccc2C)C1=O (stereo not drawn)	0	0	-8	-1	2	-5	-3	/
Cc1c(/C(O)=C2/C(=O)C(=O)N(CCN3CCOCC3)C2c2cccs2)cnn1-c1ccccc1 (stereo not drawn)	3	4	-8	-3	48	-28	-20	/
CC(=O)Nc1ccc(S(=O)(=O)NCCC(=O)OCC(=O)N2CCN(C(=O)c3ccco3)CC2)cc1	12	0	3	-2	77*	66*	-17	5.9*
COCC(C)n1c(C)cc(C(=O)COC(=O)c2c(NC(C)=O)sc(C)c2C)c1C (stereo not drawn)	29	35	7	33	80*	42*	-4	-9
N#Cc1c(SCC(=O)Nc2cccc(F)c2)sc2c(O)cc(=O)[nH]c12	29	12	7	26	58*	60*	-10	7.7*
Cc1nn2c(CN(C(=O)CN3CCOCC3)c3ccccc3)nnc2c2ccccc12	1	-2	4	-2	-8	/	/	/
COc1ccc(OC)c(NC(=O)CSc2sc3c(O)cc(=O)[nH]c3c2C#N)c1	16	13	12	44	70*	55*	-12	11*
CCOc1ccc(Oc2ccccc2NC(=O)CN2C(=O)NC3(CCCC3)C2=O)cc1	-5	-3	-1	1	-3	/	/	/
CC1CCN(CCc2nc3cc(NC(=O)COc4ccc([N+](=O)[O-])cc4)ccc3n2C)CC1	1	2	-20	4	-1	/	/	/
O=C(CSc1n[nH]c(-c2ccncc2)n1)Nc1ccc(Cl)c(Cl)c1	-2	-6	11	-2	52*	-15	-14	/
NS(=O)(=O)c1ccc(CNC(=O)Cc2ccc(S(=O)(=O)N3CCOCC3)s2)cc1	-1	-2	-4	0	-7	/	/	/
C=CCn1cc(CN2CCC(C(=O)Nc3cccc(-c4cccc(Cl)c4)c3)CC2)c(C)n1	-6	1	-22	1	3	/	/	/
SMILES	DNMT1 inh	STEP block	SUMO1-SIM PPI	LMPTP inh	Scp-1 inhibitor	Scp-1 conf	MG interference	Scp1 DSF
O=[N+]([O-])c1ccc(N/N=C/c2cccc(O)c2O)c(S(=O)(=O)N2CCOCC2)c1	-6	-3	-14	6	-5	/	/	/
CCn1c(C)[n+](Cc2ccccc2)c2ccc(C(=O)OC)cc21	4	-3	0	1	102*	53*	-6	-4
CC(C)=NNC(=O)C1=NNC(=O)C1	0	1	-1	-2	-15	/	/	/
C/C(=N/NC(=O)c1cnccn1)c1cccs1	4	-2	-3	-1	3	/	/	/
CCOC(=O)C1CCCN(c2c(NCCN3CCCCC3CC)c(=O)c2=O)C1 (stereo not drawn)	0	-2	6	0	57*	-2	-7	/
C=CCn1c(=NC(=O)c2sc3ccccc3c2Cl)sc2cc(S(N)(=O)=O)ccc21	33	2	-2	39	88*	78*	-9	-16
COCCN(C(=O)C1CCN(C(=O)c2ccccc2C)CC1)c1c(N)n(CC(C)C)c(=O)[nH]c1=O	6	-4	1	-2	63*	77*	-17	-1
O=C1Nc2ccccc2C1=Nc1ccccc1-c1ccccc1	-10	-2	-20	-1	2	/	/	/
C[C@H]1CCC[C@@]2(O[C@H](CCO)C[C@@H](O)[C@@H]2O)O1	1	-2	4	-2	4	/	/	/
O=C(COc1ccc(Cl)cc1)NNC(=O)c1ccc(=O)[nH]c1	1	2	-3	0	59*	26	6	/
